pIC50: −log10 of the molar value. Several values for one entry are separate records, joined by “and”; a condition that tells them apart may be missing. Identical values can stand only once.
Assays:
[1] = % metabolized in monkey S-9 after 2 hours (1 ug/ml); format: ADME; settings: simiiformes, monkey S-9 fraction; read-out: Activity
Summary of the method: (§1)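 Monkey liver homogenised at 0 °C in 3 volumes isotonic KCl (0.05 M phosphate, pH 7.4), spun 9000g 30 min to give S-9. Triplicate incubations at 37 °C for 2 h with cofactor mix (glucose-6-phosphate, NADP, nicotinamide, MgCl2), final drug 1 or 10 μg/mL. Parent measured by fluorescence HPLC after MeOH protein precipitation; % metabolized = 100% minus % remaining at 2 h versus t=0.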

[2] = Aqueous solubility; format: physicochemical; settings: read-out: S
Summary of the method: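 A 10-mg sample was placed in 0.5 mL water and diluted stepwise up to 10 mL, or until it dissolved. Solubility is reported in mg/mL.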

[3] = half-life (t1/2 min); format: ADME; settings: for T1/2: 2 h
Summary of the method: (§2)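 Same monkey liver S-9 incubation (37 °C, final drug 1 or 10 μg/mL, triplicate). Aliquots taken at 0, 15, 30, 60, 90 and 120 min, quenched with MeOH and analysed for parent by fluorescence HPLC peak height. Half-life = ln 2 divided by the slope of a least-squares linear regression of peak height against time.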

Homo sapiens [4] = species on record: Homo sapiens; experiment: Inhibition of human platelet aggregation induced by ADP after 3 min incubation with platelet rich plasma; format: functional; settings: 0.05 h
Summary of the method: (§3)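 Human platelet-rich plasma was preincubated with drug for 3 min (standard) or 15 min, then aggregation was induced with 5.86 μM ADP. Aggregation at a range of drug concentrations was compared with vehicle-treated controls, and IC50 was taken from dose-response curves. Values are single, duplicate or triplicate (with SD) determinations.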

Homo sapiens [5] = species on record: Homo sapiens; experiment: Inhibition of human platelet aggregation induced by ADP after 15 min incubation with platelet rich plasma; format: functional; settings: 0.25 h; summary of the method: as §3
Phosphodiesterase 3 [6] = target: T1, Phosphodiesterase 3 (Homo sapiens, UniProt Q14432+Q13370); experiment: Inhibition of human platelet aggregation cAMP PDE in vitro; format: functional
Summary of the method: (§4)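 Human platelet cAMP PDE assay run as in an earlier protocol, except that the [3H]adenosine product was resolved on DEAE Sephadex. Values are means of duplicate (deviation under 50% of mean) or triplicate determinations.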

[7] = % metabolized in monkey S-9 after 2 hours (10 ug/ml); format: ADME; settings: simiiformes, monkey S-9 fraction; read-out: Activity; summary of the method: as §1
[8] = % metabolized in monkey S-9 after 2 hours (10 ug/mL); format: ADME; settings: simiiformes, monkey S-9 fraction; read-out: Activity; summary of the method: as §1
[9] = t1/2 (min); format: ADME; summary of the method: as §2
Phosphodiesterase 3 [10] = target: T1, Phosphodiesterase 3; experiment: Inhibition of human blood platelet c-AMP phosphodiesterase; format: functional; summary of the method: as §4

| Compound | metabolised at 2 h, 1 ug/ml [1] | solubility [2] | half-life [3] | pIC50 (Homo sapiens [4]) | pIC50 (Homo sapiens [5]) | IC50 (Phosphodiesterase 3 [6]) | metabolised at 2 h, 10 ug/ml [7] | T1/2 [3] | metabolised at 2 h, 10 ug/mL [8] | half-life [9] | pIC50 (Phosphodiesterase 3 [10]) |
| --- | --- | --- | --- | --- | --- | --- | --- | --- | --- | --- | --- |
| Cl.Oc1nc2cc3cc(OCCCc4nnnn4C4CCN(Cc5ccc(F)cc5)CC4)ccc3[nH]c-2n1 | 4.9% | > 10 mg/mL | 24.6 h | 7.49 | 8.10 | 0.00103 µM | – | – | – | – | – |
| Cl.O=S(=O)(CCCOc1ccc2[nH]c3nc(O)nc-3cc2c1)N1CCN(Cc2ccccc2)CC1 | 67.7% | > 20 mg/mL | – | 6.89 | 7.22 | 0.00542 µM | 21.2% | – | – | – | – |
| Cl.O=S(=O)(CCCOc1ccc2[nH]c3nc(O)nc-3cc2c1)C1CCN(Cc2ccccc2)CC1 | 25.2% | > 10 mg/mL | – | 7.60 | 8.19 | 0.00063 µM | 9.6% | – | – | – | – |
| CCC(CC)CN1CCC(S(=O)(=O)CCCOc2ccc3[nH]c4nc(O)nc-4cc3c2)CC1.Cl | 17% | < 10 mg/mL | 6.08 h | 7.41 | 8.05 | 0.00113 µM | 22.4% | 7.05 h | – | – | – |
| Cl.Oc1nc2cc3cc(OCCCc4nnnn4C4CCN(Cc5ccccc5)CC4)ccc3[nH]c-2n1 | 7.2% | > 10 mg/mL | 15.8 h | 7.41 | 8.40 | 0.00084 µM | – | – | – | – | – |
| CCC(CC)CN1CCC(n2nnnc2CCCOc2ccc3[nH]c4nc(O)nc-4cc3c2)CC1.Cl | 31.3% | > 10 mg/mL | 3.37 h | 7.92 | 8.52 | 0.00081 µM | – | – | – | – | – |
| Cl.O=S(=O)(CCCOc1ccc2[nH]c3nc(O)nc-3cc2c1)N1CCN(Cc2ccc(F)cc2)CC1 | 29.4% | > 20 mg/mL | 6.75 h | 6.55 | 7.46 | 0.00496 µM | 18% | 4.02 h | – | – | – |
| Cl.O=C(NCCCOc1ccc2[nH]c3nc(O)nc-3cc2c1)N1CCN(CC2CCCCC2)CC1 | 58.5% | > 20 mg/mL | – | 7.14 | 7.74 | 0.00113 µM | 23.6% | – | – | – | – |
| Cl.O=S(=O)(CCCOc1ccc2[nH]c3nc(O)nc-3cc2c1)C1CCN(Cc2ccc(F)cc2)CC1 | – | > 10 mg/mL | – | 7.70 | 8.08 | – | – | – | 53% | 2 h | 9.00 |
| O=C(CCCOc1ccc2[nH]c3nc(O)nc-3cc2c1)N1CCN(CC2CCCCC2)CC1 | 40.6% | – | – | – | – | – | 21.7% | 5.55 h and 2.4 h | – | – | – |
| Cl.Oc1nc2cc3cc(OCCCc4nnnn4C4CCN(CC5CCCCC5)CC4)ccc3[nH]c-2n1 | 22.9% | > 10 mg/mL | 5.13 h | 7.80 | 8.52 | 0.00081 µM | – | – | – | – | – |
